# According to ChEMBL document CHEMBL1817564, “Recognition of HIV TAR RNA by triazole linked neomycin dimers” (Bioorg Med Chem Lett, 2011):
# Activity calls are given as the source filed them. The calls are words filed in the database; no cut-off is given here.
# Columns and labels:
# [1] = test system: Nucleic Acid; experiment: Binding affinity to HIV1 TAR RNA assessed as melting temperature at HIV1 TAR RNA to compound ratio of 1 at pH 6.8 by UV thermal denaturation assay; format: nucleic-acid assay; details: Human immunodeficiency virus 1
# In short: (§1)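 UV melting of HIV-1 TAR RNA (1 µM/strand) with ligand at 1 µM (ratio 1) in 100 mM KCl, 10 mM SC, 0.5 mM EDTA, pH 6.8. Tm taken from first-derivative plots of absorbance versus temperature; ΔTm is relative to RNA alone.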
# [2] = test system: Nucleic Acid; experiment: Binding affinity to HIV1 TAR RNA assessed as change in melting temperature at HIV1 TAR RNA to compound ratio of 1 at pH 6.8 by UV thermal denaturation assay; format: nucleic-acid assay; details: Human immunodeficiency virus 1; in short: as §1
# [3] = test system: Nucleic Acid; experiment: Binding affinity to HIV1 TAR RNA assessed as change in melting temperature at compound to TAR RNA ratio of 4 at pH 6.8 by UV thermal denaturation assay; format: nucleic-acid assay; details: Human immunodeficiency virus 1
# [4] = test system: Nucleic Acid; experiment: Binding affinity to HIV1 TAR RNA assessed as melting temperature at compound to TAR RNA ratio of 2 at pH 6.8 by UV thermal denaturation assay; format: nucleic-acid assay; details: Human immunodeficiency virus 1
# In short: (§2)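 TAR RNA UV thermal denaturation in 100 mM KCl, 10 mM SC, 0.5 mM EDTA, pH 6.8, with dimer:RNA at 2:1. Tm taken from first-derivative plots.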
# [5] = test system: Nucleic Acid; experiment: Binding affinity to HIV1 TAR RNA assessed as change in melting temperature at compound to TAR RNA ratio of 2 at pH 6.8 by UV thermal denaturation assay; format: nucleic-acid assay; details: Human immunodeficiency virus 1; in short: as §2
# [6] = test system: Nucleic Acid; experiment: Binding affinity to HIV1 TAR RNA assessed as melting temperature at compound to TAR RNA ratio of 4 at pH 6.8 by UV thermal denaturation assay; format: nucleic-acid assay; details: Human immunodeficiency virus 1
# [7] = test system: Nucleic Acid; experiment: Binding affinity to HIV1 TAR RNA at […] up to 3 by CD Spectroscopy; format: nucleic-acid assay; details: Human immunodeficiency virus 1
# In short: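 CD titration of HIV TAR RNA with incremental additions of neomycin dimer, covering drug/duplex ratio (rdd) 0 to 3. Read-out is molar ellipticity.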
# [8] = test system: Nucleic Acid; experiment: Inhibition of HIV1 TAR RNA; format: nucleic-acid assay, Human immunodeficiency virus 1
compound,measurement,setting,value
NC[C@@H]1O[C@H](O[C@H]2[C@@H](O)[C@H](O[C@@H]3[C@@H](O)[C@H](N)C[C@H](N)[C@H]3O[C@H]3O[C@H](CN)[C@@H](O)[C@H](O)[C@H]3N)O[C@@H]2Cn2cc(Cc3cccc(Cc4cn(C[C@H]5O[C@@H](O[C@@H]6[C@@H](O)[C@H](N)C[C@H](N)[C@H]6O[C@H]6O[C@H](CN)[C@@H](O)[C@H](O)[C@H]6N)[C@H](O)[C@@H]5O[C@H]5O[C@@H](CN)[C@@H](O)[C@H](O)[C@H]5N)nn4)c3)nn2)[C@H](N)[C@@H](O)[C@@H]1O,Tm,[1],78.2 °C
same,ΔTm,[2],9.3 °C
C/C(CCc1cn(C[C@H]2O[C@@H](O[C@@H]3[C@@H](O)[C@H](N)C[C@H](N)[C@H]3O[C@H]3O[C@H](CN)[C@@H](O)[C@H](O)[C@H]3N)[C@H](O)[C@@H]2O[C@H]2O[C@@H](CN)[C@@H](O)[C@H](O)[C@H]2N)nn1)=C(/C)CCc1cn(C[C@H]2O[C@@H](O[C@@H]3[C@@H](O)[C@H](N)C[C@H](N)[C@H]3O[C@H]3O[C@H](CN)[C@@H](O)[C@H](O)[C@H]3N)[C@H](O)[C@@H]2O[C@H]2O[C@@H](CN)[C@@H](O)[C@H](O)[C@H]2N)nn1,Tm,[1],76.4 °C
same,ΔTm,[2],7.6 °C
NC[C@@H]1O[C@H](O[C@H]2[C@@H](O)[C@H](O[C@@H]3[C@@H](O)[C@H](N)C[C@H](N)[C@H]3O[C@H]3O[C@H](CN)[C@@H](O)[C@H](O)[C@H]3N)O[C@@H]2Cn2cc(CCCc3cn(C[C@H]4O[C@@H](O[C@@H]5[C@@H](O)[C@H](N)C[C@H](N)[C@H]5O[C@H]5O[C@H](CN)[C@@H](O)[C@H](O)[C@H]5N)[C@H](O)[C@@H]4O[C@H]4O[C@@H](CN)[C@@H](O)[C@H](O)[C@H]4N)nn3)nn2)[C@H](N)[C@@H](O)[C@@H]1O,Tm,[1],78.2 °C
same,ΔTm,[3],12.4 °C
same,Tm,[4],80.4 °C
same,ΔTm,[2],9.3 °C
same,ΔTm,[5],11.5 °C
same,Tm,[6],81.3 °C
NC[C@@H]1O[C@H](O[C@H]2[C@@H](O)[C@H](O[C@@H]3[C@@H](O)[C@H](N)C[C@H](N)[C@H]3O[C@H]3O[C@H](CN)[C@@H](O)[C@H](O)[C@H]3N)O[C@@H]2Cn2cc(COCc3cn(C[C@H]4O[C@@H](O[C@@H]5[C@@H](O)[C@H](N)C[C@H](N)[C@H]5O[C@H]5O[C@H](CN)[C@@H](O)[C@H](O)[C@H]5N)[C@H](O)[C@@H]4O[C@H]4O[C@@H](CN)[C@@H](O)[C@H](O)[C@H]4N)nn3)nn2)[C@H](N)[C@@H](O)[C@@H]1O,Tm,[1],79.1 °C
same,ΔTm,[2],10.2 °C
same,Activity,[7],Active
NC[C@@H]1O[C@H](O[C@H]2[C@@H](O)[C@H](O[C@@H]3[C@@H](O)[C@H](N)C[C@H](N)[C@H]3O[C@H]3O[C@H](CN)[C@@H](O)[C@H](O)[C@H]3N)O[C@@H]2Cn2cc(CCCCCCc3cn(C[C@H]4O[C@@H](O[C@@H]5[C@@H](O)[C@H](N)C[C@H](N)[C@H]5O[C@H]5O[C@H](CN)[C@@H](O)[C@H](O)[C@H]5N)[C@H](O)[C@@H]4O[C@H]4O[C@@H](CN)[C@@H](O)[C@H](O)[C@H]4N)nn3)nn2)[C@H](N)[C@@H](O)[C@@H]1O,Tm,[1],74.9 °C
same,ΔTm,[2],6.1 °C
NC[C@@H]1O[C@H](O[C@H]2[C@@H](O)[C@H](O[C@@H]3[C@@H](O)[C@H](N)C[C@H](N)[C@H]3O[C@H]3O[C@H](CN)[C@@H](O)[C@H](O)[C@H]3N)O[C@@H]2Cn2cc(Cc3ccc(Cc4cn(C[C@H]5O[C@@H](O[C@@H]6[C@@H](O)[C@H](N)C[C@H](N)[C@H]6O[C@H]6O[C@H](CN)[C@@H](O)[C@H](O)[C@H]6N)[C@H](O)[C@@H]5O[C@H]5O[C@@H](CN)[C@@H](O)[C@H](O)[C@H]5N)nn4)cc3)nn2)[C@H](N)[C@@H](O)[C@@H]1O,Tm,[1],78.5 °C
same,ΔTm,[2],9.6 °C
NC[C@@H]1O[C@H](O[C@H]2[C@@H](O)[C@H](O[C@@H]3[C@@H](O)[C@H](N)C[C@H](N)[C@H]3O[C@H]3O[C@H](CN)[C@@H](O)[C@H](O)[C@H]3N)O[C@@H]2CO)[C@H](N)[C@@H](O)[C@@H]1O [FRAMYCETIN],Tm,[1],69.1 °C
same,ΔTm,[2],0.2 °C
same,IC50,[8],417 nM
same,Kd,[8],< 1000 nM
NC[C@@H]1O[C@H](O[C@H]2[C@@H](O)[C@H](O[C@@H]3[C@@H](O)[C@H](N)C[C@H](N)[C@H]3O[C@H]3O[C@H](CN)[C@@H](O)[C@H](O)[C@H]3N)O[C@@H]2Cn2cc(COCCCCCCCCCCCCOCc3cn(C[C@H]4O[C@@H](O[C@@H]5[C@@H](O)[C@H](N)C[C@H](N)[C@H]5O[C@H]5O[C@H](CN)[C@@H](O)[C@H](O)[C@H]5N)[C@H](O)[C@@H]4O[C@H]4O[C@@H](CN)[C@@H](O)[C@H](O)[C@H]4N)nn3)nn2)[C@H](N)[C@@H](O)[C@@H]1O,Tm,[1],72.1 °C
same,ΔTm,[2],3.3 °C
NC[C@@H]1O[C@H](O[C@H]2[C@@H](O)[C@H](O[C@@H]3[C@@H](O)[C@H](N)C[C@H](N)[C@H]3O[C@H]3O[C@H](CN)[C@@H](O)[C@H](O)[C@H]3N)O[C@@H]2Cn2cc(COCCCCCCCCOCc3cn(C[C@H]4O[C@@H](O[C@@H]5[C@@H](O)[C@H](N)C[C@H](N)[C@H]5O[C@H]5O[C@H](CN)[C@@H](O)[C@H](O)[C@H]5N)[C@H](O)[C@@H]4O[C@H]4O[C@@H](CN)[C@@H](O)[C@H](O)[C@H]4N)nn3)nn2)[C@H](N)[C@@H](O)[C@@H]1O,Tm,[1],74.3 °C
same,ΔTm,[2],5.4 °C
NC[C@@H]1O[C@H](O[C@H]2[C@@H](O)[C@H](O[C@@H]3[C@@H](O)[C@H](N)C[C@H](N)[C@H]3O[C@H]3O[C@H](CN)[C@@H](O)[C@H](O)[C@H]3N)O[C@@H]2Cn2cc(CCCCc3cn(C[C@H]4O[C@@H](O[C@@H]5[C@@H](O)[C@H](N)C[C@H](N)[C@H]5O[C@H]5O[C@H](CN)[C@@H](O)[C@H](O)[C@H]5N)[C@H](O)[C@@H]4O[C@H]4O[C@@H](CN)[C@@H](O)[C@H](O)[C@H]4N)nn3)nn2)[C@H](N)[C@@H](O)[C@@H]1O,Tm,[1],77.1 °C
same,ΔTm,[2],8.2 °C
